Data: ChEMBL document CHEMBL4024777, “Discovery of LY3104607: A Potent and Selective G Protein-Coupled Receptor 40 (GPR40) Agonist with Optimized Pharmacokinetic Properties to Support Once Daily Oral Treatment in Patients with Type 2 Diabetes Mellitus” (J Med Chem, 2018)
In brackets after ≈: the same amount, converted by molar mass. Activity calls are given as the source filed them. The calls are words filed in the database; no cut-off is given here.

Key:
[1] = tested on: Rattus norvegicus; experiment: Antidiabetic activity in Zucker fa/fa rat assessed as reduction in blood glucose AUC at 1 mg/kg, po administered for 1 day followed by OGTT at 1 hr after compound dosing and measured 60 mins post glucose challenge by oral glucose tolerance test; format: functional, organism-based
[2] = Drug metabolism in dog hepatocytes assessed as oxidation; format: ADME, cell-based, Canis lupus familiaris, Hepatocyte
[3] = Drug metabolism in rat hepatocytes assessed as O-dealkylation; format: ADME, cell-based, Hepatocyte
[4] = Dissociation constant, pKa of the compound; format: physicochemical
[5] = Volume of distribution in type 2 diabetes patient; format: ADME; settings: human, in vivo
[6] = tested on: Rattus norvegicus; experiment: Antidiabetic activity in po dosed Zucker fa/fa rat assessed as reduction in blood glucose AUC administered daily for 21 days followed by OGTT at 1 hr after compound dosing and measured 60 mins post glucose challenge by oral glucose tolerance test; format: functional
[7] = Drug metabolism in dog hepatocytes assessed as O-dealkylation; format: ADME, cell-based, Canis lupus familiaris, Hepatocyte
[8] = Drug metabolism in mouse hepatocytes assessed as glucuronidation; format: ADME, cell-based, Hepatocyte
[9] = Clearance in type 2 diabetes patient; format: ADME; settings: human, in vivo
[10] = Drug metabolism in mouse hepatocytes assessed as O-dealkylation; format: ADME, cell-based, Hepatocyte
[11] = Drug metabolism in mouse hepatocytes assessed as oxidation; format: ADME, cell-based, Hepatocyte
[12] = Drug metabolism in rat hepatocytes assessed as glucuronidation; format: ADME, cell-based, Hepatocyte
[13] = molecular target: T1, Free fatty acid receptor 1 (Homo sapiens, UniProt O14842); experiment: Agonist activity at human GPR40 receptor expressed in HEK293 cells assessed as increase in intracellular calcium flux after 2.5 hrs measured over 3 mins by calcium 4 dye-based FLIPR assay relative to linoleic acid; format: functional, cell-based; design: Activity: concentration or dose not given beside the values
T1 sequence (O14842 whole entry): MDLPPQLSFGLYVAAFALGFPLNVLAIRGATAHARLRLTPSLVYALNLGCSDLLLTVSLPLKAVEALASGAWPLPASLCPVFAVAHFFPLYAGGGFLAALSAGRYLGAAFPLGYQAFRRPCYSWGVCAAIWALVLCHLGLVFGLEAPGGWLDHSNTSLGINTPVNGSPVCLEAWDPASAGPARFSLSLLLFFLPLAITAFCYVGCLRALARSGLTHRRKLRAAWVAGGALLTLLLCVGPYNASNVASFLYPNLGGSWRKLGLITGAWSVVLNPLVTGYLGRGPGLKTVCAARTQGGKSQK
Procedure, shortened: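 Human GPR40 calcium flux was read on FLIPR. Percent stimulation is expressed against the response to 100 uM linoleic acid.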

[14] = Drug metabolism in dog hepatocytes assessed as glucuronidation; format: ADME, cell-based, Canis lupus familiaris, Hepatocyte
[15] = Metabolic stability in rat microsomes assessed as compound metabolized after 30 mins; format: ADME, Microsome; settings: read-out: Drug metabolism
Procedure, shortened: (§1)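 Compound incubated 30 min with liver microsomes from mouse, rat, dog or human. Percent of compound metabolized recorded, as mean (SEM, n).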

[16] = Intrinsic clearance in human microsomes; format: ADME, Microsome
[17] = Aqueous solubility of the compound at pH 7.4; format: physicochemical
Procedure, shortened: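 Solubility was measured by DMSO/aqueous precipitation at pH 7.4 and reported as the last soluble concentration.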

[18] = Metabolic stability in dog microsomes assessed as compound metabolized after 30 mins; format: ADME, Canis lupus familiaris, Microsome; settings: read-out: Drug metabolism; procedure, shortened: as §1
[19] = Drug metabolism in rat hepatocytes assessed as oxidation; format: ADME, cell-based, Hepatocyte
[20] = molecular target: T1, Free fatty acid receptor 1; experiment: Competitive displacement of [3H]-TAK-875 from full length human recombinant GPR40 expressed in HEK293 cell membranes after 2 hrs by scintillation counting
Procedure, shortened: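 Binding was measured as competitive inhibition of [3H]-TAK875 (fasiglifam) binding to membranes from cells overexpressing recombinant human GPR40. Ki is reported with SEM and n.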

[21] = molecular target: T2, Peroxisome proliferator-activated receptor delta (Homo sapiens) (UniProt Q03181); experiment: Displacement of [3H]-agonist from human PPARdelta expressed in baculovirus infecetd Sf9 cells system up to 30 uM after 10 hrs in presence of DR2 by scintillation proximity assay
T2 sequence (whole entry): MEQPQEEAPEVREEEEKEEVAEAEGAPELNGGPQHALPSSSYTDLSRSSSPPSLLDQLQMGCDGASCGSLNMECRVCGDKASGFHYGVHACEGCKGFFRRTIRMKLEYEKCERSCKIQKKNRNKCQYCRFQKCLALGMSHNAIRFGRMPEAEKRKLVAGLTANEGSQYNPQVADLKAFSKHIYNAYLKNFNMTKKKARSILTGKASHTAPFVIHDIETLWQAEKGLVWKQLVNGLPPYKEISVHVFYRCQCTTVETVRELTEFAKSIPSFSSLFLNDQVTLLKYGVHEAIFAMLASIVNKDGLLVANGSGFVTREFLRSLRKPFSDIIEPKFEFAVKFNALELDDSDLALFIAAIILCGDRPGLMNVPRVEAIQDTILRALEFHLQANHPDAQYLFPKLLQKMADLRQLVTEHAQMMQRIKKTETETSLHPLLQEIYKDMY
Procedure, shortened: (§2)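 PPAR alpha, delta and gamma binding and functional activity were each tested at concentrations up to 30 µM.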

[22] = molecular target: T1, Free fatty acid receptor 1; experiment: Agonist activity at human PK-tagged GPR40 expressed in HEK293 cells assessed as EA-tagged beta-arrestin recruitment after 90 mins in presence of 1 % heat inactivated FBS by beta-galactosidase reporter gene assay relative to untreated control; format: cell-based
[23] = molecular target: Free fatty acid receptor 1 (Rattus norvegicus, UniProt Q8K3T4); experiment: Agonist activity at rat PK-tagged GPR40 expressed in human U2OS cells assessed as EA-tagged beta-arrestin recruitment after 90 mins in presence of 1 % heat inactivated FBS by beta-galactosidase reporter gene assay; format: cell-based
Chain of Free fatty acid receptor 1 (Rattus norvegicus, UniProt Q8K3T4) (Q8K3T4 whole entry): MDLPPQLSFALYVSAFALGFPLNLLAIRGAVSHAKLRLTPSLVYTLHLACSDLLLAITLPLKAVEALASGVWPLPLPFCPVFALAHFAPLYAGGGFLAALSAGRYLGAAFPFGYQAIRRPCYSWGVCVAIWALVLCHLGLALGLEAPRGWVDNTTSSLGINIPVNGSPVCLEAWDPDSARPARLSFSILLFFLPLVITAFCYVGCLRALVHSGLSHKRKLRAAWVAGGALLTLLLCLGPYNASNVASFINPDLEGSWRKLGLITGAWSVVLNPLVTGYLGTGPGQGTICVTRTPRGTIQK
Procedure, shortened: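 β-Arrestin recruitment used rat GPR40 in the presence of 1% FBS. EC50 and % maximal stimulation are reported with SEM and n.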

[24] = molecular target: T3, Peroxisome proliferator-activated receptor gamma (Homo sapiens) (UniProt P37231); experiment: Displacement of [3H]-agonist from human PPARgamma expressed in baculovirus infecetd Sf9 cells system up to 30 uM after 10 hrs in presence of DR2 by scintillation proximity assay; procedure, shortened: as §2
T3 sequence (whole entry): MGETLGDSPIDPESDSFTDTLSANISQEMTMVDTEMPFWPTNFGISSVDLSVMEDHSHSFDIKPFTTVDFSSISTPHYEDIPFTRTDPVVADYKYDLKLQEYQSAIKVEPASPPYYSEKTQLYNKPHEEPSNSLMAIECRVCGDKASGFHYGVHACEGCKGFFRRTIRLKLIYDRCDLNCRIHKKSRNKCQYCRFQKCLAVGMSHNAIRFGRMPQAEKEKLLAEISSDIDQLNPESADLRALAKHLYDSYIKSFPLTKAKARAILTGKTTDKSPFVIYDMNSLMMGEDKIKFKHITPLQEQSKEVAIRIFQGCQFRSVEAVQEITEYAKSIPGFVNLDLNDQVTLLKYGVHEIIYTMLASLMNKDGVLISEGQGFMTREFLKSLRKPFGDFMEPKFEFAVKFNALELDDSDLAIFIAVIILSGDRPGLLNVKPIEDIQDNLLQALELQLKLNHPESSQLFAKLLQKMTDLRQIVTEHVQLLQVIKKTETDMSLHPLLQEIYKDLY

[25] = molecular target: T4, Peroxisome proliferator-activated receptor alpha (Homo sapiens) (UniProt Q07869); experiment: Displacement of [3H]-agonist from human PPARalpha expressed in baculovirus infecetd Sf9 cells system up to 30 uM after 10 hrs in presence of DR2 by scintillation proximity assay; procedure, shortened: as §2
T4 sequence (whole entry): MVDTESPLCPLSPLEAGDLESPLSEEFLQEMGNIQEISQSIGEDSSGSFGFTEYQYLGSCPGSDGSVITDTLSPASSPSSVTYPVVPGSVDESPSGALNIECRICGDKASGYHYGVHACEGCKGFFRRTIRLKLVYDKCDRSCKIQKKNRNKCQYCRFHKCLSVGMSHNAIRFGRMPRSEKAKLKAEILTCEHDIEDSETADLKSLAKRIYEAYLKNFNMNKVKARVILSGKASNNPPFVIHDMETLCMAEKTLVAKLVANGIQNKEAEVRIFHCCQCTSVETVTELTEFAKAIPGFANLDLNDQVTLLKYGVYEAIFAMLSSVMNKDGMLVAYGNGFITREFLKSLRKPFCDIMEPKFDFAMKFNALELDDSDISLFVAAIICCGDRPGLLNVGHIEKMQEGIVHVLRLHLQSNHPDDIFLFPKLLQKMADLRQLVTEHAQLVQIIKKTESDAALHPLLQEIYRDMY

[26] = tested on: 3T3-L1; experiment: Induction of adipogenesis in mouse 3T3L1 cells; format: functional, cell-based
Procedure, shortened: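 Adipogenesis was assessed in 3T3-L1 cells.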

[27] = molecular target: T1, Free fatty acid receptor 1; experiment: Agonist activity at human GPR40 receptor expressed in HEK293 cells assessed as increase in intracellular calcium flux after 2.5 hrs measured over 3 mins in presence of 0.1% serum albumin by calcium 4 dye-based FLIPR assay; format: functional, cell-based
[28] = molecular target: T1, Free fatty acid receptor 1; experiment: Agonist activity at human PK-tagged GPR40 expressed in HEK293 cells assessed as EA-tagged beta-arrestin recruitment after 90 mins in presence of 1 % heat inactivated FBS by beta-galactosidase reporter gene assay; format: cell-based
[29] = molecular target: T1, Free fatty acid receptor 1; experiment: Agonist activity at human GPR40 receptor expressed in HEK293 cells assessed as increase in intracellular calcium flux after 2.5 hrs measured over 3 mins by calcium 4 dye-based FLIPR assay; format: functional, cell-based
Procedure, shortened: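 Calcium flux was read by FLIPR in cells carrying recombinant human GPR40. Percent stimulation is relative to the response to 100 µM linoleic acid. EC50 is reported with SEM and n.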

[30] = molecular target: T2, Peroxisome proliferator-activated receptor delta (Homo sapiens); experiment: Agonist activity at GAL4-fused human PPARdelta expressed in African green monkey CV1 cells up to 30 uM after 24 hrs by luciferase reporter gene assay; format: cell-based; procedure, shortened: as §2
[31] = molecular target: Free fatty acid receptor 1 (Rattus norvegicus) (UniProt Q8K3T4); experiment: Agonist activity at rat PK-tagged GPR40 expressed in human U2OS cells assessed as EA-tagged beta-arrestin recruitment after 90 mins in presence of 1 % heat inactivated FBS by beta-galactosidase reporter gene assay relative to untreated control; format: cell-based
Chain of Free fatty acid receptor 1 (Rattus norvegicus) (Q8K3T4 whole entry): as the sequence (Q8K3T4 whole entry) above

[32] = molecular target: T3, Peroxisome proliferator-activated receptor gamma (Homo sapiens); experiment: Agonist activity at […] human PPARgamma expressed in African green monkey CV1 cells up to 30 uM after 24 hrs by luciferase reporter gene assay; format: cell-based; procedure, shortened: as §2
[33] = Protein binding in plasma (unknown origin) by equilibrium dialysis assay; format: ADME, cell-free; settings: read-out: PPB
[34] = molecular target: T4, Peroxisome proliferator-activated receptor alpha (Homo sapiens); experiment: Agonist activity at GAL4-fused human PPARalpha expressed in African green monkey CV1 cells up to 30 uM after 24 hrs by luciferase reporter gene assay; format: cell-based; procedure, shortened: as §2

Structure (SMILES) | Ki [20] | Activity [21] | %max [22] | EC50 [23] | Activity [24] | Activity [25] | Activity [26] | Activity [27] | Activity [13] | EC50 [28] | EC50 [29] | Activity [30] | %max [31] | Activity [32] | fraction unbound [33] | Activity [34] | further results
CC#C[C@@H](CC(=O)O)c1ccc(OCc2ccc(CN3CCC4(C=Cc5ccccc54)CC3)cc2)cc1 [LY2881835] | – | – | – | – | – | – | – | – | – | – | – | – | – | – | – | – | Activity [1]: Active; Drug metabolism [2]: Metabolite_Detected; Drug metabolism [3]: Metabolite_Detected; pKa [4]: 4.1 to 8.1; Vd [5]: 111 L; ED90 [6]: 1 mg/kg; Drug metabolism [7]: Metabolite_Detected; Drug metabolism [8]: Metabolite_Detected; clearance [9]: 183 mL/min; Drug metabolism [10]: Metabolite_Detected; Drug metabolism [11]: Metabolite_Detected; Drug metabolism [12]: Metabolite_Detected; %max [13]: 62%; Drug metabolism [14]: Metabolite_Detected; metabolised at 0.5 h [15]: 64%; K [16]: 0.033 h⁻¹; solubility [17]: 61 to 80 µM (≈ 30 to 39.3 µg/mL); metabolised at 0.5 h [18]: 65%; Drug metabolism [19]: Metabolite_Detected
CC#C[C@@H](CC(=O)O)c1ccc(OCc2ccc3nc(-c4c(C)cc(OCCCS(C)(=O)=O)cc4C)nn3c2)cc1 | 63 nM | inactive | 114% | 95 nM | inactive | inactive | inactive | Active | 71% | 1490 nM | 117 nM | inactive | 140% | inactive | < 0.01 | inactive | –
CC#C[C@@H](CC(=O)O)c1ccc(OCc2ccc3nc(-c4ccc(OC(F)F)cc4)nn3c2)cc1 | 60 nM | inactive | 127% | 98 nM | inactive | inactive | inactive | Active | 64% | 166 nM | 1 nM | inactive | 142% | inactive | < 0.01 | inactive | –
CC#C[C@@H](CC(=O)O)c1ccc(OCc2ccc3nc(-c4ccc(OCCOC)cc4)nn3c2)cc1 | 102 nM | inactive | 121% | 562 nM | inactive | inactive | inactive | Active | 74% | 681 nM | 16 nM | inactive | 133% | inactive | < 0.01 | inactive | –
CC#C[C@@H](CC(=O)O)c1ccc(OCc2ccc3nc(-c4ccc(C#N)cc4)nn3c2)cc1 | 35 nM | inactive | 124% | 216 nM | inactive | inactive | inactive | Active | 65% | 443 nM | 9 nM | inactive | 125% | inactive | < 0.01 | inactive | –
CC#C[C@@H](CC(=O)O)c1ccc(OCc2ccc3nc(-c4ccc(C(C)C)cc4)nn3c2)cc1 | 32 nM | inactive | 154% | 30 nM | inactive | inactive | inactive | Active | 65% | 67 nM | 2 nM | inactive | 123% | inactive | < 0.01 | inactive | –
CC#C[C@@H](CC(=O)O)c1ccc(OCc2ccc3nc(-c4ccc(OCCC(C)(C)O)cc4)nn3c2)cc1 | 37 nM | inactive | 132% | 68 nM | inactive | inactive | inactive | Active | 89% | 301 nM | 72 nM | inactive | 121% | inactive | < 0.01 | inactive | –
